Assay results reported in ChEMBL document CHEMBL2034972, “Synthesis, biological evaluation, and structure-activity relationships of N-benzoyl-2-hydroxybenzamides as agents active against P. falciparum (K1 strain), Trypanosomes, and Leishmania” (J Med Chem, 2012).
Converted amounts (≈) assume the structure as drawn.

How the values were obtained:
[1] = Selectivity index, ratio of IC50 for rat L6 cells to IC50 for chloroquine and pyrimethamine-resistant Plasmodium falciparum K1; format: toxicity, cell-based; conditions: read-out: Ratio IC50
How it was run: (§1)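 Selectivity index is calculated as the L6 myoblast IC50 divided by the IC50 against the respective parasite. Both IC50s are in µg/mL and are means of two independent determinations.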

[2] = Selectivity index, ratio of IC50 for rat L6 cells to IC50 for trypomastigotes of Trypanosoma brucei rhodesiense STIB 900; format: toxicity, cell-based; conditions: read-out: Ratio IC50; how it was run: as §1
[3] = Selectivity index, ratio of IC50 for rat L6 cells to IC50 for axenic amastigote stage of Leishmania donovani MHOM/ET/67/L82; format: toxicity, cell-based; conditions: read-out: Ratio IC50; how it was run: as §1
[4] = tested on: Plasmodium falciparum; assay: Antimalarial activity against chloroquine and pyrimethamine-resistant Plasmodium falciparum […] assessed as [3H]-hypoxanthine incorporation after 48 hrs by liquid scintillation counting; format: functional, organism-based
How it was run: (§2)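 In vitro screens of parasites and host cells: T. b. rhodesiense STIB900 trypomastigotes, T. cruzi Tulahuen C4 intracellular amastigotes, L. donovani MHOM-ET-67/L82 axenic amastigotes, P. falciparum K1 erythrocytic stage, and L6 rat skeletal myoblasts […] for toxicity. […] Values are means of two independent determinations.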

[5] = tested on: Leishmania donovani; assay: Antileishmanial activity against axenic amastigote stage of Leishmania donovani […] after 72 hrs by alamar blue assay; format: functional, organism-based; conditions: MHOM/ET/67/L82, L6, 72 h
How it was run: (§3)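 In vitro screens of parasites and host cells: T. b. rhodesiense STIB900 trypomastigotes, T. cruzi Tulahuen C4 intracellular amastigotes, L. donovani MHOM-ET-67/L82 axenic amastigotes, P. falciparum K1 erythrocytic stage, and L6 rat skeletal myoblasts […] for toxicity. Values are means of two independent determinations.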

[6] = Selectivity index, ratio of IC50 for rat L6 cells to IC50 for intracellular amastigote stage of Trypanosoma cruzi Tulahuen C2C4; format: toxicity, cell-based; conditions: read-out: Ratio IC50; how it was run: as §1
[7] = tested on: L6; assay: Cytotoxicity against rat L6 cells after 72 hrs by alamar blue assay; format: cell-based; conditions: L6, 72 h; how it was run: as §2
[8] = tested on: Trypanosoma cruzi; assay: Antitrypanosomal activity against intracellular amastigote stage of Trypanosoma cruzi Tulahuen C2C4 infected in rat L6 cells after 96 hrs by spectrophotometric analysis; format: functional, organism-based; conditions: Tulahuen C2C4, L6, 96 h; how it was run: as §3
[9] = tested on: Trypanosoma brucei rhodesiense; assay: Antitrypanosomal activity against trypomastigotes of Trypanosoma brucei rhodesiense […] after 72 hrs by alamar blue assay; format: functional, organism-based; conditions: STIB 900, L6, 72 h; how it was run: as §2
[10] = target: CYP2C9 (Homo sapiens, UniProt P11712); assay: Inhibition of CYP2C9 at 10 uM; format: ADME
Chain of CYP2C9 (P11712 whole entry): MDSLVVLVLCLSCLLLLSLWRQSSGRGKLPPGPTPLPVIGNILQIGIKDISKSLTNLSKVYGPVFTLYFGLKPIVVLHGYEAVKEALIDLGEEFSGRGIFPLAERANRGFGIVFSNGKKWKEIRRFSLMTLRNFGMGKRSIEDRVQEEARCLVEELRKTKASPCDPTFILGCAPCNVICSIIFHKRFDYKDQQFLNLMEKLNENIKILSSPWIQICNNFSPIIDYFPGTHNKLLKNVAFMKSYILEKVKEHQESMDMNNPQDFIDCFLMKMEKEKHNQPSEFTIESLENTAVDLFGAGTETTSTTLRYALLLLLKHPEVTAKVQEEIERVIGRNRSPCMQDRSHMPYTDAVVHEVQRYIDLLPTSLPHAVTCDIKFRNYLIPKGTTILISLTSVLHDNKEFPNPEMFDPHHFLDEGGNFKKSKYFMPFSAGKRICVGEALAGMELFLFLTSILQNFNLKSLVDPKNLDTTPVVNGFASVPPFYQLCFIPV

[11] = target: CYP2D6 (Homo sapiens, UniProt P10635); assay: Inhibition of CYP2D6 at 10 uM; format: ADME
Chain of CYP2D6 (P10635 whole entry): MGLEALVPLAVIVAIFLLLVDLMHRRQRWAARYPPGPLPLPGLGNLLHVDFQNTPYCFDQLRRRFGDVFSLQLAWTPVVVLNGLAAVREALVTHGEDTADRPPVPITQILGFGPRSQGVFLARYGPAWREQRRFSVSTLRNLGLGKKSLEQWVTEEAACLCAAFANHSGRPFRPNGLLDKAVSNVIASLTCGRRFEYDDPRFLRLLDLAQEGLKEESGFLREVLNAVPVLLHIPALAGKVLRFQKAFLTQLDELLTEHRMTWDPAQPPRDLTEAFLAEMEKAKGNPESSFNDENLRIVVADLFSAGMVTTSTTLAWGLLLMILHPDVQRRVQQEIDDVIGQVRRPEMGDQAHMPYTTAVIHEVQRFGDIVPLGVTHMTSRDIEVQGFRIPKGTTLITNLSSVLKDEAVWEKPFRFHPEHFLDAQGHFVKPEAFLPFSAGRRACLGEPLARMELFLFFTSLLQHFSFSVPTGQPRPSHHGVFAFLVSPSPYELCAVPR

[12] = Plasma protein binding in human; format: ADME, cell-free; conditions: read-out: PPB (converted)
[13] = target: CYP3A4 (Homo sapiens, UniProt P08684); assay: Inhibition of CYP3A4 at 10 uM; format: ADME
Chain of CYP3A4 (P08684 whole entry): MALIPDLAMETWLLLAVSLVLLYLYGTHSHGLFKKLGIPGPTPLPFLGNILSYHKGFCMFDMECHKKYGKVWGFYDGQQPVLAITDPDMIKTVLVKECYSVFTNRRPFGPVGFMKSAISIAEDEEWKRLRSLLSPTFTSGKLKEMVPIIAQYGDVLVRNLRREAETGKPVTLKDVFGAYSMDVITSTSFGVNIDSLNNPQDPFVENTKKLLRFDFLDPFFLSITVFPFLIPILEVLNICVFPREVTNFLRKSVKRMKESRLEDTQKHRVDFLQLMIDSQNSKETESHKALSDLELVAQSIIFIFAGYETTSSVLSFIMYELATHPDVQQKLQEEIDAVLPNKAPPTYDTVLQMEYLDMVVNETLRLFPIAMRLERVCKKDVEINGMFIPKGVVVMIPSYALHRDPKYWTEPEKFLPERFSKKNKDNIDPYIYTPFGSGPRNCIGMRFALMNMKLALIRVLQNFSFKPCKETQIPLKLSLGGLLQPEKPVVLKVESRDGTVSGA

[14] = Intrinsic clearance in human liver microsomes assessed per mg of protein; format: ADME, Microsome; conditions: read-out: CLH
[15] = Metabolic stability of the compound in human liver microsomes assessed as compound remaining after 60 mins; format: ADME, Microsome; conditions: read-out: Stability
[16] = Metabolic stability of the compound in human liver microsomes assessed as compound remaining after 60 mins in presence of NADPH; format: ADME, Microsome; conditions: read-out: Stability
[17] = Aqueous solubility of the compound in phosphate based buffer at pH 7.4; format: physicochemical
[18] = Aqueous solubility of the compound in phosphate based buffer at pH 4; format: physicochemical
[19] = target: Voltage-gated inwardly rectifying potassium channel KCNH2 (Homo sapiens, UniProt Q12809); assay: Inhibition of human Erg at 300 uM
Chain of Voltage-gated inwardly rectifying potassium channel KCNH2 (Q12809 whole entry): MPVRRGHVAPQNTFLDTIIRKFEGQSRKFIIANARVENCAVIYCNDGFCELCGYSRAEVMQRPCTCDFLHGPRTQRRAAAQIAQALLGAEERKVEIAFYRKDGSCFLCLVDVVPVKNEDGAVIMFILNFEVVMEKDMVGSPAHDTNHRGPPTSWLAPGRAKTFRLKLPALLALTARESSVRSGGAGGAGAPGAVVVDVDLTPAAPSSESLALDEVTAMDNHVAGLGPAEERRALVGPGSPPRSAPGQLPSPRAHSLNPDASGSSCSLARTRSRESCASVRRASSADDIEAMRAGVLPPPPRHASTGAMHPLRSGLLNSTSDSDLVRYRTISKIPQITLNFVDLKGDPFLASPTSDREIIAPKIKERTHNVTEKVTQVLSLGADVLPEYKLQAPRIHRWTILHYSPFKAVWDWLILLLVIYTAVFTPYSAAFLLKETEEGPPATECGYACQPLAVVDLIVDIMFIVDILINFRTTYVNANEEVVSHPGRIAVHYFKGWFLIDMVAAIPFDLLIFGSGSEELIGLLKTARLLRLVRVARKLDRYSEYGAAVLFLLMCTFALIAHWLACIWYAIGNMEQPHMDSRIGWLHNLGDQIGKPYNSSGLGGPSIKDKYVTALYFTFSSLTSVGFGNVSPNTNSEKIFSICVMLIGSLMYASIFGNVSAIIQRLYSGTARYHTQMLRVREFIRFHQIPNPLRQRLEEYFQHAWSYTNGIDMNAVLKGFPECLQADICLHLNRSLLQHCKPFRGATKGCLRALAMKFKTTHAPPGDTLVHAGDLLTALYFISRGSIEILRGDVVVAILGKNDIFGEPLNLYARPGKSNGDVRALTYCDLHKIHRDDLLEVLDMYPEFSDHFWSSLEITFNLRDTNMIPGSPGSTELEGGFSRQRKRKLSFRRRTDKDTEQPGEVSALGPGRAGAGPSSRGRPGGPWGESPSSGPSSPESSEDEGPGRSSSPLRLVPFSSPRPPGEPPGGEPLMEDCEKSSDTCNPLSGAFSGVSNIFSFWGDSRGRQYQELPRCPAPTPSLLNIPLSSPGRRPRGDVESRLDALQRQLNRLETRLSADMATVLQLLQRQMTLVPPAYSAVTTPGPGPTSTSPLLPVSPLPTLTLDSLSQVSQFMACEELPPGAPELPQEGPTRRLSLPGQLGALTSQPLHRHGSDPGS

## O=C(NC(=O)c1ccccc1O)c1ccc2ccccc2c1
[1]
  selectivity ratio: 94
[2]
  selectivity ratio: 0.78
[3]
  selectivity ratio: 20
[4]
  IC50: 0.22 µg/mL (≈ 0.755 µM)
[5]
  IC50: 1 µg/mL (≈ 3.43 µM)
[6]
  selectivity ratio: 2.4
[7]
  IC50: 21 µg/mL (≈ 72.1 µM)
[8]
  IC50: 8.5 µg/mL (≈ 29.2 µM)
[9]
  IC50: 26 µg/mL (≈ 89.3 µM)

## COc1ccc2cc(C(=O)NC(=O)c3ccccc3O)ccc2c1
[1]
  selectivity ratio: 57
[2]
  selectivity ratio: 1.3
[3]
  selectivity ratio: 40
[4]
  IC50: 0.98 µg/mL (≈ 3.05 µM)
[5]
  IC50: 1.4 µg/mL (≈ 4.36 µM)
[6]
  selectivity ratio: 11
[7]
  IC50: 56 µg/mL (≈ 174 µM)
[8]
  IC50: 5.1 µg/mL (≈ 15.9 µM)
[9]
  IC50: 42 µg/mL (≈ 131 µM)

## O=C(NC(=O)c1ccccc1O)c1cccc(CCl)c1
[1]
  selectivity ratio: 0.4
[2]
  selectivity ratio: 0.087
[3]
  selectivity ratio: 11
[4]
  IC50: 4.4 µg/mL (≈ 15.2 µM)
[5]
  IC50: 0.16 µg/mL (≈ 0.552 µM)
[6]
  selectivity ratio: 0.1
[7]
  IC50: 1.8 µg/mL (≈ 6.21 µM)
[8]
  IC50: 17 µg/mL (≈ 58.7 µM)
[9]
  IC50: 20 µg/mL (≈ 69 µM)

## O=C(NC(=O)c1ccc(Cl)cc1Cl)c1ccccc1O
[1]
  selectivity ratio: 4.4
[2]
  selectivity ratio: < 0.62
[3]
  selectivity ratio: 5.5
[4]
  IC50: 14 µg/mL (≈ 45.1 µM)
[5]
  IC50: 11 µg/mL (≈ 35.5 µM)
[6]
  selectivity ratio: 1.1
[7]
  IC50: 62 µg/mL (≈ 200 µM)
[8]
  IC50: 58 µg/mL (≈ 187 µM)
[9]
  IC50: > 100 µg/mL

## O=C(NC(=O)c1ccccc1O)c1ccc2c(c1)OCO2
[1]
  selectivity ratio: 5.6
[2]
  selectivity ratio: < 0.47
[3]
  selectivity ratio: < 0.47
[4]
  IC50: 4.2 µg/mL (≈ 14.7 µM)
[5]
  IC50: > 50 µg/mL
[6]
  selectivity ratio: 0.86
[7]
  IC50: 24 µg/mL (≈ 84.1 µM)
[8]
  IC50: 27 µg/mL (≈ 94.7 µM)
[9]
  IC50: > 50 µg/mL

## COc1cc(C(=O)NC(=O)c2ccccc2O)cc(OC)c1OC
[1]
  selectivity ratio: 26
[2]
  selectivity ratio: 0.26
[3]
  selectivity ratio: 6.5
[4]
  IC50: 0.78 µg/mL (≈ 2.35 µM)
[5]
  IC50: 3.2 µg/mL (≈ 9.66 µM)
[6]
  selectivity ratio: 0.51
[7]
  IC50: 21 µg/mL (≈ 63.4 µM)
[8]
  IC50: 40 µg/mL (≈ 121 µM)
[9]
  IC50: 79 µg/mL (≈ 238 µM)

## O=C(NC(=O)C1CCCCC1)c1ccccc1O
[1]
  selectivity ratio: 4.4
[2]
  selectivity ratio: < 0.55
[3]
  selectivity ratio: 9.2
[4]
  IC50: 13 µg/mL (≈ 52.6 µM)
[5]
  IC50: 6 µg/mL (≈ 24.3 µM)
[6]
  selectivity ratio: 3.4
[7]
  IC50: 55 µg/mL (≈ 222 µM)
[8]
  IC50: 16 µg/mL (≈ 64.7 µM)
[9]
  IC50: > 100 µg/mL

## Cc1occc1C(=O)NC(=O)c1ccccc1O
[1]
  selectivity ratio: 3.4
[2]
  selectivity ratio: 0.33
[3]
  selectivity ratio: 7.8
[4]
  IC50: 4.7 µg/mL (≈ 19.2 µM)
[5]
  IC50: 2 µg/mL (≈ 8.16 µM)
[6]
  selectivity ratio: 0.44
[7]
  IC50: 16 µg/mL (≈ 65.2 µM)
[8]
  IC50: 36 µg/mL (≈ 147 µM)
[9]
  IC50: 48 µg/mL (≈ 196 µM)

## CCc1ccc(C(=O)N(C)C(=O)c2ccccc2O)cc1
[1]
  selectivity ratio: 0.33
[2]
  selectivity ratio: < 0.094
[3]
  selectivity ratio: 1
[4]
  IC50: 28 µg/mL (≈ 98.8 µM)
[5]
  IC50: 9.1 µg/mL (≈ 32.1 µM)
[6]
  selectivity ratio: 0.33
[7]
  IC50: 9.4 µg/mL (≈ 33.2 µM)
[8]
  IC50: 29 µg/mL (≈ 102 µM)
[9]
  IC50: > 100 µg/mL

## CCc1ccc(C(=O)NNC(=O)c2ccccc2O)cc1
[1]
  selectivity ratio: 0.18
[2]
  selectivity ratio: 0.28
[3]
  selectivity ratio: 0.77
[4]
  IC50: 27 µg/mL (≈ 95 µM)
[5]
  IC50: 6.2 µg/mL (≈ 21.8 µM)
[6]
  selectivity ratio: 2.2
[7]
  IC50: 4.8 µg/mL (≈ 16.9 µM)
[8]
  IC50: 2.2 µg/mL (≈ 7.74 µM)
[9]
  IC50: 17 µg/mL (≈ 59.8 µM)

## CCc1ccc(C(=O)NC(=S)c2ccccc2O)cc1
[1]
  selectivity ratio: 4.1
[2]
  selectivity ratio: 0.28
[3]
  selectivity ratio: 3.3
[4]
  IC50: 4.2 µg/mL (≈ 14.7 µM)
[5]
  IC50: 5.3 µg/mL (≈ 18.6 µM)
[6]
  selectivity ratio: 1.7
[7]
  IC50: 17 µg/mL (≈ 59.6 µM)
[8]
  IC50: 10 µg/mL (≈ 35 µM)
[9]
  IC50: 61 µg/mL (≈ 214 µM)

## CCc1ccc(NC(=O)NC(=O)c2ccccc2O)cc1
[1]
  selectivity ratio: 2.8
[2]
  selectivity ratio: 2
[3]
  selectivity ratio: 0.7
[4]
  IC50: 26 µg/mL (≈ 91.4 µM)
[5]
  IC50: 100 µg/mL (≈ 352 µM)
[6]
  selectivity ratio: 0.95
[7]
  IC50: 70 µg/mL (≈ 246 µM)
[8]
  IC50: 74 µg/mL (≈ 260 µM)
[9]
  IC50: 36 µg/mL (≈ 127 µM)

## CCc1ccc(NC(=O)Nc2ccccc2O)cc1
[1]
  selectivity ratio: 4.6
[2]
  selectivity ratio: 0.54
[3]
  selectivity ratio: 2.6
[4]
  IC50: 2.1 µg/mL (≈ 8.19 µM)
[5]
  IC50: 3.7 µg/mL (≈ 14.4 µM)
[6]
  selectivity ratio: 1.4
[7]
  IC50: 9.6 µg/mL (≈ 37.5 µM)
[8]
  IC50: 7 µg/mL (≈ 27.3 µM)
[9]
  IC50: 18 µg/mL (≈ 70.2 µM)

## CCc1ccc(C(=O)n2c(=O)oc3ccccc3c2=O)cc1
[1]
  selectivity ratio: 3.7
[2]
  selectivity ratio: 0.31
[3]
  selectivity ratio: 13
[4]
  IC50: 6.9 µg/mL (≈ 23.4 µM)
[5]
  IC50: 1.9 µg/mL (≈ 6.43 µM)
[6]
  selectivity ratio: 3
[7]
  IC50: 26 µg/mL (≈ 88 µM)
[8]
  IC50: 8.8 µg/mL (≈ 29.8 µM)
[9]
  IC50: 83 µg/mL (≈ 281 µM)

## CCc1ccc(C(=O)Nc2cn(C(C)=O)c3ccccc23)cc1
[1]
  selectivity ratio: 1
[2]
  selectivity ratio: < 0.46
[3]
  selectivity ratio: < 0.46
[4]
  IC50: 23 µg/mL (≈ 75.1 µM)
[5]
  IC50: > 50 µg/mL
[6]
  selectivity ratio: < 0.81
[7]
  IC50: 23 µg/mL (≈ 75.1 µM)
[8]
  IC50: 28 µg/mL (≈ 91.4 µM)
[9]
  IC50: > 50 µg/mL

## CCc1ccc(NC(=O)CC(=O)Nc2ccccc2O)cc1
[1]
  selectivity ratio: 1.3
[2]
  selectivity ratio: 0.44
[3]
  selectivity ratio: 1.2
[4]
  IC50: 12 µg/mL (≈ 40.2 µM)
[5]
  IC50: 13 µg/mL (≈ 43.6 µM)
[6]
  selectivity ratio: 0.76
[7]
  IC50: 16 µg/mL (≈ 53.6 µM)
[8]
  IC50: 20 µg/mL (≈ 67 µM)
[9]
  IC50: 35 µg/mL (≈ 117 µM)

## CCc1ccc(C(=O)NC(=O)c2ccccc2O)cc1
[10]
  inhibition at 10 µM: 71%
[4]
  IC50: 5.6 µg/mL (≈ 20.8 µM)
[11]
  inhibition at 10 µM: 71%
[12]
  fraction unbound: 0.001
[5]
  IC50: 7.4 µg/mL (≈ 27.5 µM)
[13]
  inhibition at 10 µM: 71%
[14]
  microsomal CLint: 282 µL/min/mg
[15]
  remaining at 1 h: 53%
[7]
  IC50: 70 µg/mL (≈ 260 µM)
[16]
  remaining at 1 h: 0.5%
[17]
  solubility: 50.8 µM (≈ 13.7 µg/mL)
[18]
  solubility: 2.76 µM (≈ 0.743 µg/mL)
[19]
  inhibition (INH): Not Active
[8]
  IC50: 4.8 µg/mL (≈ 17.8 µM)
[9]
  IC50: 81 µg/mL (≈ 301 µM)

## O=C(NC(=O)c1ccccc1O)c1ccccc1O
[1]
  selectivity ratio: 36
[2]
  selectivity ratio: 0.63
[3]
  selectivity ratio: 21
[4]
  IC50: 1.1 µg/mL (≈ 4.28 µM)
[5]
  IC50: 1.9 µg/mL (≈ 7.39 µM)
[6]
  selectivity ratio: 2.8
[7]
  IC50: 39 µg/mL (≈ 152 µM)
[8]
  IC50: 14 µg/mL (≈ 54.4 µM)
[9]
  IC50: 62 µg/mL (≈ 241 µM)

## OC(Cn1cncn1)(Cn1cncn1)c1ccc(F)cc1F [FLUCONAZOLE]
[12]
  fraction unbound: 0.763
